Laboratory results: ChEMBL document CHEMBL2429803, “Animal toxicity of hairpin pyrrole-imidazole polyamides varies with the turn unit” (J Med Chem, 2013)

Key:
Mus musculus = assay: Acute toxicity in C57BL/6J mouse assessed as weight loss at 10 mg/kg, sc after 9 days; assay type: organism-based; design: dose 10 mg/kg, route subcutaneous; settings: in vivo, 216 h
How it was run: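 Male C57BL/6J mice, 8 weeks old, were acclimated 3 days and then given a single sc injection of 1, 3 or 10 mg/kg in 25% DMSO/saline vehicle (up to 200 μL), n = 4 per group. Weight, behaviour and appearance were monitored daily for 9 days before sacrifice. The humane end point was visible duress or weight loss over 15% of the original.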

[1] = Drug uptake in nucleus of C57BL/6J mouse liver at 3 mg/kg, sc after 24 hrs by confocal microscopic analysis; assay type: ADME, organism-based; design: dose 3 mg/kg, route subcutaneous; settings: in vivo
How it was run: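 Male C57BL/6J mice, 2 per group, injected with 50 nmol (~3 mg/kg) of fluorescein-conjugated polyamide and sacrificed 24 h later. Liver fixed in 10% formalin for 48 h, cryoprotected in 15% then 30% sucrose, and frozen. Nuclear fluorescence assessed by confocal microscopy in 10 μm sections.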

[2] = Drug uptake in human LNCAP cell nucleus at 2 uM after 24 hrs by confocal microscopic analysis; assay type: ADME, cell-based
How it was run: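 LNCaP cells incubated 24 h with 2 μM of the fluorescein-conjugated polyamide. Nuclear localization imaged by confocal microscopy.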

| Drug uptake [1] | Drug uptake [2] | Compound | Activity (Mus musculus) |
| --- | --- | --- | --- |
| – | – | Cn1cc2cc1C(=O)NCCCC(=O)Nc1cn(C)c(n1)C(=O)Nc1cc(n(C)c1)C(=O)Nc1cc(n(C)c1)C(=O)Nc1cc(n(C)c1)C(=O)NCC[C@@H](N)C(=O)Nc1cn(C)c(n1)C(=O)Nc1cc(n(C)c1)C(=O)Nc1cc(n(C)c1)C(=O)N2 | Non-toxic |
| Active | – | CC(=O)N[C@@H](CNC(=O)c1cc(NC(=O)c2cc(NC(=O)c3cc(NC(=O)c4nccn4C)cn3C)cn2C)cn1C)CC(=O)Nc1cn(C)c(C(=O)Nc2cc(C(=O)Nc3cc(C(=O)Nc4cc(C(=O)NCCCN(C)CCCNC(=S)Nc5ccc(-c6c7ccc(=O)cc-7oc7cc(O)ccc67)c(C(=O)O)c5)n(C)c4)n(C)c3)n(C)c2)n1 | – |
| Active | Active | CC(=O)N[C@H](CCNC(=O)c1cc(NC(=O)c2cc(NC(=O)c3cc(NC(=O)c4nccn4C)cn3C)cn2C)cn1C)C(=O)Nc1cn(C)c(C(=O)Nc2cc(C(=O)Nc3cc(C(=O)Nc4cc(C(=O)NCCCN(C)CCCNC(=S)Nc5ccc(-c6c7ccc(=O)cc-7oc7cc(O)ccc67)c(C(=O)O)c5)n(C)c4)n(C)c3)n(C)c2)n1 | – |
| – | Active | CN(CCCNC(=O)c1cc(NC(=O)c2cc(NC(=O)c3cc(NC(=O)c4nc(NC(=O)[C@H](N)CCNC(=O)c5cc(NC(=O)c6cc(NC(=O)c7cc(NC(=O)c8nccn8C)cn7C)cn6C)cn5C)cn4C)cn3C)cn2C)cn1C)CCCNC(=S)Nc1ccc(-c2c3ccc(=O)cc-3oc3cc(O)ccc23)c(C(=O)O)c1 | – |
